Source: ChEMBL document CHEMBL1144557, “The novel C-5 aryl, alkenyl, and alkynyl substituted uracil derivatives of L-ascorbic acid: synthesis, cytostatic, and antiviral activity evaluations” (Bioorg Med Chem, 2007)
≈ marks a conversion by molar mass, not a printed value.

Experiments:
WI-38 = assay: Antiproliferative activity against human WI38 cells after 72 hrs by MTT assay; assay type: functional, cell-based; settings: WI-38, 72 h
Summary of the method: (§1)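 Monolayers grown in DMEM with 10% FBS, 2 mM L-glutamine and penicillin/streptomycin at 37 °C, 5% CO2. Seeded at 1 × 10⁴–3 × 10⁴ cells/mL on day 0. Compounds from 0.04 M DMSO stocks added at five 10-fold dilutions (10⁻⁸–10⁻⁴ M final), with matched DMSO controls, for 72 h. MTT added for 4 h, formazan dissolved in DMSO, absorbance read at 570 nm. Percentage growth calculated against time-zero and untreated OD. IC50 is 50% inhibition of proliferation.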

Sindbis virus = assay: Antiviral activity against Sindbis virus-induced cytopathogenicity in Vero cells; assay type: functional
[1] = Cytotoxicity against E6SM cells; assay type: cell-based; settings: human
Summary of the method: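 Cells seeded at 5 × 10³ cells/well and exposed to medium containing a range of test compound concentrations. After 3 days at 37 °C, cell morphology examined microscopically. Reported as minimum cytotoxic concentration (MCC), the concentration causing a microscopically detectable alteration of normal cell morphology.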

Coxsackievirus B4 = assay: Antiviral activity against Coxsackie virus B4-induced cytopathogenicity in Vero cells; assay type: functional; settings: Enterovirus B
MCF7 = assay: Antiproliferative activity against human MCF7 cells after 72 hrs by MTT assay; assay type: functional, cell-based; settings: MCF7, 72 h; summary of the method: as §1
[2] = tested on: Vesicular stomatitis virus; assay: Antiviral activity against in Vesicular stomatitis virus-induced cytopathogenicity in E6SM cells; assay type: functional
L1210 = assay: Antiproliferative activity against mouse L1210 cells; assay type: functional, cell-based
Summary of the method: (§2)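 Suspension cells seeded at 50 × 10³ cells/well with a range of test compound concentrations. Cell number counted with a Coulter counter after 2 days (L1210) or 3 days (Molt4/C8, CEM). IC50 is the concentration that cuts cell growth by 50% versus untreated controls, read from plots of cell number (% of control) against concentration.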

[3] = Antiproliferative activity against human Molt4/C8 cells; assay type: functional, cell-based; settings: MOLT-4; summary of the method: as §2
Human alphaherpesvirus 2 = assay: Antiviral activity against HSV2 G-induced cytopathogenicity in E6SM cells; assay type: functional; settings: Human alphaherpesvirus 2, G
Human alphaherpesvirus 1 [4] = assay: Antiviral activity against HSV1 KOS-induced cytopathogenicity in E6SM cells; assay type: functional; settings: Human alphaherpesvirus 1, KOS
MIA PaCa-2 = assay: Antiproliferative activity against human MiaPaCa2 cells after 72 hrs by MTT assay; assay type: functional, cell-based; settings: Homo sapiens, MIA PaCa-2, 72 h; read-out: IC50; summary of the method: as §1
HEp-2 = assay: Antiproliferative activity against human Hep2 cells after 72 hrs by MTT assay; assay type: functional, cell-based; settings: HEp-2, 72 h; summary of the method: as §1
HeLa = assay: Antiproliferative activity against human HeLa cells after 72 hrs by MTT assay; assay type: functional, cell-based; summary of the method: as §1
[5] = tested on: Vesicular stomatitis virus; assay: Antiviral activity against in Vesicular stomatitis virus- induced cytopathogenicity in HeLa cells; assay type: functional
CCRF-CEM = assay: Antiproliferative activity against human CEM cells; assay type: functional, cell-based; summary of the method: as §2
Punta Toro virus = assay: Antiviral activity against Punta Toro virus-induced cytopathogenicity in Vero cells; assay type: functional
Human alphaherpesvirus 1 [6] = assay: Antiviral activity against HSV1 TK- KOS ACV-induced cytopathogenicity in E6SM cells; assay type: functional; settings: Human alphaherpesvirus 1, KOS
SW-620 = assay: Antiproliferative activity against human SW620 cells after 72 hrs by MTT assay; assay type: functional, cell-based; settings: SW-620, 72 h; summary of the method: as §1

`C=Cc1cn(C/C=C2\OC(=O)C(O)=C2O)c(=O)[nH]c1=O` gave an IC50 (WI-38) of 36 µM, an MIC (Sindbis virus) greater than 29 µM and an MCC ([1]; read-out: MCC) of 720 µM. It also gave an MIC (Coxsackievirus B4) greater than 29 µM, an IC50 (MCF7) of 36 µM and an MIC [2] greater than 144 µM. It also gave an IC50 (L1210) of 309 µM, an IC50 [3] of 309 µM and an MIC (Human alphaherpesvirus 2) greater than 144 µM. For the same compound, the MIC (Human alphaherpesvirus 1 [4]) was greater than 144 µM, the IC50 (MIA PaCa-2) was no less than 100 µM and the IC50 (HEp-2) was 46 µM. The IC50 (HeLa) was 40 µM, the MIC [5] was greater than 120 µM and the IC50 (CCRF-CEM) was 284 µM. For the same compound, the MIC (Punta Toro virus) was greater than 29 µM, the MIC (Human alphaherpesvirus 1 [6]) was greater than 144 µM and the IC50 (SW-620) was greater than 100 µM.

For `O=C1O/C(=C\Cn2cc(C#Cc3ccccc3)c(=O)[nH]c2=O)C(OCc2ccccc2)=C1OCc1ccccc1`, the IC50 (WI-38) was greater than 100 µM, the MIC (Sindbis virus) was 120 µM (≈ 63.9 µg/mL) and the MCC ([1]; read-out: MCC) was 200 µM. It also gave an MIC (Coxsackievirus B4) greater than 200 µM, an IC50 (MCF7) of 55 µM and an MIC [2] greater than 40 µM. For the same compound, the IC50 (L1210) was 108 µM, the IC50 [3] was 108 µM and the MIC (Human alphaherpesvirus 2) was greater than 40 µM. It also gave an MIC (Human alphaherpesvirus 1 [4]) greater than 40 µM, an IC50 (MIA PaCa-2) greater than 100 µM and an IC50 (HEp-2) greater than 100 µM. The IC50 (HeLa) was greater than 100 µM, the MIC [5] was greater than 200 µM and the IC50 (CCRF-CEM) was 101 µM. For the same compound, the MIC (Punta Toro virus) was greater than 200 µM, the MIC (Human alphaherpesvirus 1 [6]) was greater than 40 µM and the IC50 (SW-620) was greater than 100 µM.

`O=C1O/C(=C\Cn2cc(-c3ccc(Cl)o3)c(=O)[nH]c2=O)C(OCc2ccccc2)=C1OCc1ccccc1` showed an IC50 (WI-38) greater than 100 µM, an MIC (Sindbis virus) greater than 150 µM and an MCC ([1]; read-out: MCC) of 752 µM. It also gave an MIC (Coxsackievirus B4) greater than 150 µM, an IC50 (MCF7) of no less than 100 µM and an MIC [2] of 150 µM (≈ 79.9 µg/mL). For the same compound, the IC50 (L1210) was 165 µM, the IC50 [3] was 158 µM and the MIC (Human alphaherpesvirus 2) was greater than 150 µM. It also gave an MIC (Human alphaherpesvirus 1 [4]) greater than 150 µM, an IC50 (MIA PaCa-2) of no less than 100 µM and an IC50 (HEp-2) greater than 100 µM. The IC50 (HeLa) was no less than 100 µM, the MIC [5] was greater than 150 µM and the IC50 (CCRF-CEM) was 162 µM. The MIC (Punta Toro virus) was greater than 150 µM, the MIC (Human alphaherpesvirus 1 [6]) was greater than 150 µM and the IC50 (SW-620) was greater than 100 µM.

For `Nc1nc2c(ncn2COCCO)c(=O)[nH]1` [ACYCLOVIR], the MCC ([1]; read-out: MIC) was greater than 500 µM, the MIC [2] was greater than 500 µM and the MIC (Human alphaherpesvirus 2) was 0.8 µM (≈ 0.18 µg/mL). The MIC (Human alphaherpesvirus 1 [4]) was 0.48 µM (≈ 0.108 µg/mL) and the MIC (Human alphaherpesvirus 1 [6]) was 60 µM (≈ 13.5 µg/mL).

With `C=CCc1cn(C/C=C2\OC(=O)C(OCc3ccccc3)=C2OCc2ccccc2)c(=O)[nH]c1=O` the IC50 (WI-38) was 10.4 µM, the MIC (Sindbis virus) was 24 µM (≈ 11.3 µg/mL) and the MCC ([1]; read-out: MCC) was 40 µM. For the same compound, the MIC (Coxsackievirus B4) was 24 µM (≈ 11.3 µg/mL), the IC50 (MCF7) was 4.7 µM and the MIC [2] was greater than 8 µM. The IC50 (L1210) was 20 µM, the IC50 [3] was 20 µM and the MIC (Human alphaherpesvirus 2) was greater than 8 µM. The MIC (Human alphaherpesvirus 1 [4]) was greater than 8 µM, the IC50 (MIA PaCa-2) was 5 µM and the IC50 (HEp-2) was 4.7 µM. The IC50 (HeLa) was 2.9 µM, the MIC [5] was 24 µM (≈ 11.3 µg/mL) and the IC50 (CCRF-CEM) was 20 µM. For the same compound, the MIC (Punta Toro virus) was greater than 40 µM, the MIC (Human alphaherpesvirus 1 [6]) was greater than 8 µM and the IC50 (SW-620) was 2.7 µM.

For `NC(=O)c1ncn([C@@H]2O[C@H](CO)[C@@H](O)[C@H]2O)n1` [RIBAVIRIN], the MIC (Sindbis virus) was 100 µM (≈ 24.4 µg/mL), the MCC ([1]; read-out: MIC) was greater than 500 µM and the MIC (Coxsackievirus B4) was greater than 500 µM. It also gave an MIC [2] greater than 500 µM, an MIC (Human alphaherpesvirus 2) of 300 µM (≈ 73.3 µg/mL) and an MIC (Human alphaherpesvirus 1 [4]) of 500 µM (≈ 122 µg/mL). The MIC [5] was 100 µM (≈ 24.4 µg/mL), the MIC (Punta Toro virus) was 300 µM (≈ 73.3 µg/mL) and the MIC (Human alphaherpesvirus 1 [6]) was 500 µM (≈ 122 µg/mL).

`O=C1O/C(=C\Cn2cc(/C=C/Br)c(=O)[nH]c2=O)C(OCc2ccccc2)=C1OCc1ccccc1` showed an IC50 (WI-38) of 38 µM, an MIC (Sindbis virus) greater than 150 µM and an MCC ([1]; read-out: MCC) of 746 µM. The MIC (Coxsackievirus B4) was greater than 150 µM, the IC50 (MCF7) was 40 µM and the MIC [2] was 150 µM (≈ 80.6 µg/mL). It also gave an IC50 (L1210) of 196 µM, an IC50 [3] of no less than 200 µM and an MIC (Human alphaherpesvirus 2) greater than 150 µM. The MIC (Human alphaherpesvirus 1 [4]) was greater than 150 µM, the IC50 (MIA PaCa-2) was greater than 100 µM and the IC50 (HEp-2) was 40 µM. For the same compound, the IC50 (HeLa) was 45 µM, the MIC [5] was greater than 150 µM and the IC50 (CCRF-CEM) was 233 µM. It also gave an MIC (Punta Toro virus) greater than 150 µM, an MIC (Human alphaherpesvirus 1 [6]) greater than 150 µM and an IC50 (SW-620) greater than 100 µM.

`Nc1nc2c(ncn2COC(CO)CO)c(=O)[nH]1` [GANCICLOVIR] showed an MCC ([1]; read-out: MIC) greater than 100 µM, an MIC [2] greater than 100 µM and an MIC (Human alphaherpesvirus 2) of 0.096 µM (≈ 0.0245 µg/mL). It also gave an MIC (Human alphaherpesvirus 1 [4]) of 0.096 µM (≈ 0.0245 µg/mL) and an MIC (Human alphaherpesvirus 1 [6]) of 0.8 µM (≈ 0.204 µg/mL).

Compound `O=c1[nH]c(=O)n([C@H]2C[C@H](O)[C@@H](CO)O2)cc1/C=C/Br` [BRIVUDINE] has an MIC (Sindbis virus) greater than 500 µM, an MCC ([1]; read-out: MIC) greater than 500 µM and an MIC (Coxsackievirus B4) greater than 500 µM. It also gave an MIC [2] greater than 500 µM, an MIC (Human alphaherpesvirus 2) of 300 µM (≈ 99.9 µg/mL) and an MIC (Human alphaherpesvirus 1 [4]) of 0.48 µM (≈ 0.16 µg/mL). For the same compound, the MIC [5] was greater than 500 µM, the MIC (Punta Toro virus) was greater than 500 µM and the MIC (Human alphaherpesvirus 1 [6]) was 300 µM (≈ 99.9 µg/mL).
